# From PubChem BioAssay AID504829 (Southern Research Specialized Biocontainment Screening …, 2011)
# Test system: HEp-2 RSV CPE, time of addition, CellTiter-Glo viability
# Test: protection from RSV CPE by addition time, mechanism study for RSV inhibitor project, cell-based, time of addition, HEp-2 (AID 504829)
# Settings: at 25 µM, stronger effect = higher value
# Method in brief: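 System: HEp-2 human cell line, virus-infected | Doses: 25 µM single dose, 0.5% DMSO | Times: 6-day incubation at 37 °C after infection | Signal: ATP-based luminescence with CellTiter-Glo reagent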
# [1] = measured here: added 1 h before infection
# [2] = measured here: added 1 h post infection
# [3] = measured here: added 7 h post infection
# [4] = measured here: added 21 h post infection
# [5] = measured here: added 24 h post infection
Compound,viability (protection from CPE),viability [1],viability [2],viability [3],viability [4],viability [5]
Cc1ccc(C)c(NC(=O)[C@@H]2CCCN2S(=O)(=O)c2cccc3cccnc23)c1,91.4%,91.6%,61.7%,49.6%,35.1%,27.7%
Cc1ccc(NC(=O)[C@@H]2CCCN2S(=O)(=O)c2cccc3cccnc23)c(C)c1,77.1%,87.5%,56%,51.8%,29%,23.1%
COc1ccc(C)c(NC(=O)[C@@H]2CCCN2S(=O)(=O)c2cccc3cccnc23)c1,81.8%,90.4%,63.3%,52.1%,34.3%,24.8%
